# Assay results published in ChEMBL document CHEMBL4354843, “Structure-Based Design of a Potent and Selective Covalent Inhibitor for SRC Kinase That Targets a P-Loop Cysteine” (J Med Chem, 2020).
# Assays:
# [1] = target: Serine/threonine-protein kinase 10 (Homo sapiens) (UniProt O94804); assay: Binding affinity to wild-type human partial length LOK (E16 to V314 residues) expressed in bacterial expression system assessed as residual binding level at 1 uM by Kinomescan method relative to control
# Procedure, shortened: (§1)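 Active-site-directed competition binding panel of 468 kinases (KinomeScan), compound at 1 μM. The read-out is kinase remaining bound, given as a percentage of the DMSO control. […]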
# [2] = target: Cyclin-dependent kinase-like 1 (Homo sapiens) (UniProt Q00532); assay: Binding affinity to wild-type human full length CDKL1 (M1 to I358 residues) expressed in mammalian expression system assessed as residual binding level at 1 uM by Kinomescan method relative to control
# Cyclin-dependent kinase-like 1 (Homo sapiens), sequence (Q00532 whole entry, the tested form may be a part): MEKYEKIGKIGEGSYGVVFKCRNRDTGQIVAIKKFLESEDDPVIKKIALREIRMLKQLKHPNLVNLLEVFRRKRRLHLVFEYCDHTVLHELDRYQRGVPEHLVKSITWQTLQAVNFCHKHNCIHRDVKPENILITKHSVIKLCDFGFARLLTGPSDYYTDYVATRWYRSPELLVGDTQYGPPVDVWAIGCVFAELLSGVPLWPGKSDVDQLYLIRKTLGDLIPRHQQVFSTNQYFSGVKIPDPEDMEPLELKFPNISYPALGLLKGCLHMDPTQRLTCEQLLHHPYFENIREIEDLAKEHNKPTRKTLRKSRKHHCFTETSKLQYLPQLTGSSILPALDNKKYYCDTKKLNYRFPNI
# Procedure, shortened: (§2)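 KinomeScan, an active site-directed competition binding panel of 468 kinases. The test compound was at 1 μM. The readout is remaining kinase binding as a percentage of the DMSO control. Scores above 35% were treated as weak binding and not listed.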
# [3] = target: Mitogen-activated protein kinase kinase kinase 4 (Homo sapiens) (UniProt Q9Y6R4); assay: Binding affinity to wild-type human partial length MAP3K4 (G1319 to E1608 residues) expressed in bacterial expression system assessed as residual binding level at 1 uM by Kinomescan method relative to control
# Mitogen-activated protein kinase kinase kinase 4 (Homo sapiens), sequence (Q9Y6R4 whole entry, the tested form may be a part): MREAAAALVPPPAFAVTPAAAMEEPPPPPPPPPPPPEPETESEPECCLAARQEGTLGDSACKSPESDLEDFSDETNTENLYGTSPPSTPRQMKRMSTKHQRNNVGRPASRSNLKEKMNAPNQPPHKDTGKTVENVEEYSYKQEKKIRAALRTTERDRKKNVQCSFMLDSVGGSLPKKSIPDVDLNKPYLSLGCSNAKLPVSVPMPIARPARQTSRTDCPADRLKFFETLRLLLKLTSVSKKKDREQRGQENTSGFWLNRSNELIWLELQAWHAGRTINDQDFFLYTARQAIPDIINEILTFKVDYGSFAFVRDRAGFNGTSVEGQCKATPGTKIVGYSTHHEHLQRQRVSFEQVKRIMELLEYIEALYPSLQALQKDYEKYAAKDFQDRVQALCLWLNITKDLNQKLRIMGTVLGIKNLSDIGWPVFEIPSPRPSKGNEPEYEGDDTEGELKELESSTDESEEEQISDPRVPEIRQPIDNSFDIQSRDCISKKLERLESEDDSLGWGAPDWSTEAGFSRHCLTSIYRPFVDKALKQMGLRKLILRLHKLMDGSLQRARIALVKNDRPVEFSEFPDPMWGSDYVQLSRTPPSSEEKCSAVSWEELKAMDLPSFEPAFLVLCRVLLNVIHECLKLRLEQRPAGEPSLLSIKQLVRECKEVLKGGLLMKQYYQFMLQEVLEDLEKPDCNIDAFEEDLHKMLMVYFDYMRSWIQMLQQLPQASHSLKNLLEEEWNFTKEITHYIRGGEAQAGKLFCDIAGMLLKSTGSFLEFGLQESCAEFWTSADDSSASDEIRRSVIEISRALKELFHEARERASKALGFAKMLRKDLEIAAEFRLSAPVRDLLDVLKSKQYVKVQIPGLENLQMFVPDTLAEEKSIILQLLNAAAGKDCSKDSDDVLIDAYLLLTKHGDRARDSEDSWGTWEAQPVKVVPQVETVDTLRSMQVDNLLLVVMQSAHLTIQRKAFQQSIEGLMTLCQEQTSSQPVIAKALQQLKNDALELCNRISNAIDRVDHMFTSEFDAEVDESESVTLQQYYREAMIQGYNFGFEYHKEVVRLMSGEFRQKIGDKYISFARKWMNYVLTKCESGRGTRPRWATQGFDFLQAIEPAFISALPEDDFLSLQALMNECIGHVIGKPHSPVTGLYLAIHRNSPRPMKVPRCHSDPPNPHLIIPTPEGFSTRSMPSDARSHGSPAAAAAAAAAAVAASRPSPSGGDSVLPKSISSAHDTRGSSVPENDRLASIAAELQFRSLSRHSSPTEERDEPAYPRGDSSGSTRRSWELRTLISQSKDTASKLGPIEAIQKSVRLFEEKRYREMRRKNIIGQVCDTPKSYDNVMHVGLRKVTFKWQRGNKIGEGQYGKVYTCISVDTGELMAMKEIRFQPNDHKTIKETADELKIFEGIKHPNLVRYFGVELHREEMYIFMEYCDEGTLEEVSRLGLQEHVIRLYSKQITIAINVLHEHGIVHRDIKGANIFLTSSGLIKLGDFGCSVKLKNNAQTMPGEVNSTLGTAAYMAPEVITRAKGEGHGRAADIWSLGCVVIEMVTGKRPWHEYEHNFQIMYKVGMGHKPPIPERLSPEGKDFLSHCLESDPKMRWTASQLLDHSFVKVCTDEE
# [4] = target: Glycogen synthase kinase-3 alpha (Homo sapiens) (UniProt P49840); assay: Binding affinity to wild-type human full length GSK3A (M1 to S483 residues) expressed in bacterial expression system assessed as residual binding level at 1 uM by Kinomescan method relative to control
# Procedure, shortened: (§3)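 Active-site-directed KinomeScan competition binding panel covering 468 kinases, compound tested at 1 μM. Each readout is the kinase signal remaining with compound, expressed as a percentage of the DMSO control. […]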
# [5] = target: Macrophage colony-stimulating factor 1 receptor (Homo sapiens) (UniProt P07333); assay: Binding affinity to wild-type human partial length CSF1R (I564 to S939 residues) expressed in bacterial expression system assessed as residual binding level at 1 uM by Kinomescan method relative to control; procedure, shortened: as §1
# Macrophage colony-stimulating factor 1 receptor (Homo sapiens), sequence (P07333 whole entry, the tested form may be a part): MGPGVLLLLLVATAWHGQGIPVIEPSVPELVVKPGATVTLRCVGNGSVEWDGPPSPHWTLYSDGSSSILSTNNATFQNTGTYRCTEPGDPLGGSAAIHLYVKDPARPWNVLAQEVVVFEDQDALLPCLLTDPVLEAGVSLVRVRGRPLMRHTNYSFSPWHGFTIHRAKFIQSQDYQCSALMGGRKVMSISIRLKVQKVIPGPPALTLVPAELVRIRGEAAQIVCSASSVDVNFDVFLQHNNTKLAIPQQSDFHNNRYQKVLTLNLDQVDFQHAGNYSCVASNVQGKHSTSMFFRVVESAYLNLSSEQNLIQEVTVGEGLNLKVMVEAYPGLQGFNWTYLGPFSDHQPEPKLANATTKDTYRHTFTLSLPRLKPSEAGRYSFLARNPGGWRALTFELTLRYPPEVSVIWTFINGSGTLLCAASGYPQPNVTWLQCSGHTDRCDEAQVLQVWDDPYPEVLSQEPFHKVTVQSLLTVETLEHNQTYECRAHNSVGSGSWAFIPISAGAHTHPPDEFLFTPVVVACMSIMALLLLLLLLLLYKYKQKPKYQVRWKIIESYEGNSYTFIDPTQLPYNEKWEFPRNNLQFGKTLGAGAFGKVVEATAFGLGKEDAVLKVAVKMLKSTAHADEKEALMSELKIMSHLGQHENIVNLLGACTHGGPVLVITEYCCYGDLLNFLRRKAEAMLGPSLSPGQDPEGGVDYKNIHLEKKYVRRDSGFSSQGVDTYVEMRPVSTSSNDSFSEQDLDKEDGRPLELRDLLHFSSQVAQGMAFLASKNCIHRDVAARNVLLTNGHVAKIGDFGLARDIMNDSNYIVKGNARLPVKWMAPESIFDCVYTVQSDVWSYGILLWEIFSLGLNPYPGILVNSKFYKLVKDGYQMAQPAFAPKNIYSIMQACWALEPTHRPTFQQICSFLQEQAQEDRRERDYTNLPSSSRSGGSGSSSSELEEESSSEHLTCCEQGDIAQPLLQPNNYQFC
# [6] = target: Atypical kinase COQ8B, mitochondrial (Homo sapiens) (UniProt Q96D53); assay: Binding affinity to wild-type human full length ADCK4 (M1 to S544 residues) expressed in bacterial expression system assessed as residual binding level at 1 uM by Kinomescan method relative to control; procedure, shortened: as §3
# Atypical kinase COQ8B, mitochondrial (Homo sapiens), sequence (Q96D53 whole entry, the tested form may be a part): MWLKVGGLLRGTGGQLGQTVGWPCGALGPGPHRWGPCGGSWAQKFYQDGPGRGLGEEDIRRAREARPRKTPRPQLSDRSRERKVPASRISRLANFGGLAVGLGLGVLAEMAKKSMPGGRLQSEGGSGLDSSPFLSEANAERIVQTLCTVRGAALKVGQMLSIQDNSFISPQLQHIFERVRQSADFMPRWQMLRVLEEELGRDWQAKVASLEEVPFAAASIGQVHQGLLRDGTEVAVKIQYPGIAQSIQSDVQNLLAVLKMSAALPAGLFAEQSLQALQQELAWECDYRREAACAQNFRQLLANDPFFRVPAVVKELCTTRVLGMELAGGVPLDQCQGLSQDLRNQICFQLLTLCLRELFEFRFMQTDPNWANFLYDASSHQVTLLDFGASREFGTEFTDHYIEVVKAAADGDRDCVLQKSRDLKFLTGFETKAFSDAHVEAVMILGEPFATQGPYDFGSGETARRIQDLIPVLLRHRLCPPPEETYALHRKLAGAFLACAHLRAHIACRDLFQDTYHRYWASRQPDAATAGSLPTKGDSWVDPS
# [7] = target: Phosphatidylinositol 3-kinase catalytic subunit type 3 (Homo sapiens) (UniProt Q8NEB9); assay: Binding affinity to wild-type human partial length VPS34 (S282 to H879 residues) expressed in mammalian expression system assessed as residual binding level at 1 uM by Kinomescan method relative to control
# Procedure, shortened: (§4)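 Active site-directed competition binding panel (KinomeScan, 468 kinases). Test compound at 1 μM. Read-out is kinase binding remaining versus DMSO control, expressed as percent of control. Scores above 35% are treated as weak binding.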
# [8] = target: Cyclin-dependent kinase 18 (Homo sapiens) (UniProt Q07002); assay: Binding affinity to wild-type human full length PCTK3 (M3 to F474 residues) expressed in bacterial expression system assessed as residual binding level at 1 uM by Kinomescan method relative to control; procedure, shortened: as §2
# Cyclin-dependent kinase 18 (Homo sapiens), sequence (Q07002 whole entry, the tested form may be a part): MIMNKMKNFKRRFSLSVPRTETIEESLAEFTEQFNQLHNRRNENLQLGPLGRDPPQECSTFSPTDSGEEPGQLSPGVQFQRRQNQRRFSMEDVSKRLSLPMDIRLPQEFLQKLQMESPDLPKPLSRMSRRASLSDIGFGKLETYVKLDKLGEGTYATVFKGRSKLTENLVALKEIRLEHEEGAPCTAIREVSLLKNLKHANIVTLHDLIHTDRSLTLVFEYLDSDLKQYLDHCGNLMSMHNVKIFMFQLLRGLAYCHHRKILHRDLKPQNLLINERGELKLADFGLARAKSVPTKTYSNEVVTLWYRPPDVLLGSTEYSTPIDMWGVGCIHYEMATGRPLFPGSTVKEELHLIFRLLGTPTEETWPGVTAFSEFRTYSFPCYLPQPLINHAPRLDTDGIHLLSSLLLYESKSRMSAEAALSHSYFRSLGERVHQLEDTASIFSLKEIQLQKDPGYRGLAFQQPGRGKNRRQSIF
# [9] = target: Cyclin-dependent kinase 11B (Homo sapiens) (UniProt P21127); assay: Binding affinity to wild-type human partial length CDC2L1 (P353 to G692 residues) expressed in bacterial expression system assessed as residual binding level at 1 uM by Kinomescan method relative to control
# [10] = target: BMP-2-inducible protein kinase (Homo sapiens) (UniProt Q9NSY1); assay: Binding affinity to wild-type human partial length BIKE (S34 to N329 residues) expressed in bacterial expression system assessed as residual binding level at 1 uM by Kinomescan method relative to control; procedure, shortened: as §2
# [11] = target: Serine/threonine-protein kinase MRCK gamma (Homo sapiens) (UniProt Q6DT37); assay: Binding affinity to wild-type human partial length DMPK2 (S46 to S408 residues) expressed in bacterial expression system assessed as residual binding level at 1 uM by Kinomescan method relative to control
# [12] = target: Tyrosine-protein kinase HCK (Homo sapiens, UniProt P08631); assay: Inhibition of HCK (unknown origin)
# Tyrosine-protein kinase HCK, sequence (P08631 whole entry, the tested form may be a part): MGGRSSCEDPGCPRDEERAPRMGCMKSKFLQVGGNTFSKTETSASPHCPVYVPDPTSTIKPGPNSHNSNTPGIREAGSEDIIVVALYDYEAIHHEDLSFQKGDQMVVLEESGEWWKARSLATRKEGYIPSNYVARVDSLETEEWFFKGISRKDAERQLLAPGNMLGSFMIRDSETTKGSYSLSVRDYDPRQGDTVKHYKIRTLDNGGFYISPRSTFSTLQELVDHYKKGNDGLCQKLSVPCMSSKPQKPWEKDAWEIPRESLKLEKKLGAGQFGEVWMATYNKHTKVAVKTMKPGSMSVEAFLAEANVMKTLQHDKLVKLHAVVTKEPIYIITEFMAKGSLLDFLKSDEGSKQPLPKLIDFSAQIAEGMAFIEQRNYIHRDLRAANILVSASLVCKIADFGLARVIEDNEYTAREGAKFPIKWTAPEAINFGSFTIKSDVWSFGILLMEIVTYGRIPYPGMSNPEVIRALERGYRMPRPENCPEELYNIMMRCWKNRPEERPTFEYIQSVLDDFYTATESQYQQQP
# [13] = target: Serine/threonine-protein kinase STK11 (Homo sapiens) (UniProt Q15831); assay: Binding affinity to wild-type human full length LKB1 (M1 to Q433 residues) expressed in bacterial expression system assessed as residual binding level at 1 uM by Kinomescan method relative to control; procedure, shortened: as §3
# [14] = target: Ephrin type-B receptor 3 (Homo sapiens) (UniProt P54753); assay: Binding affinity to wild-type human partial length EPHB3 (Q599 to T928 residues) expressed in bacterial expression system assessed as residual binding level at 1 uM by Kinomescan method relative to control; procedure, shortened: as §1
# [15] = target: Ephrin type-B receptor 6 (Homo sapiens) (UniProt O15197); assay: Binding affinity to wild-type human partial length EPHB6 (Q634 to P948 residues) expressed in mammalian expression system assessed as residual binding level at 1 uM by Kinomescan method relative to control; procedure, shortened: as §1
# [16] = target: Serine/threonine-protein kinase SIK1 (Homo sapiens) (UniProt P57059); assay: Binding affinity to wild-type human partial length SIK (M1 to Y304 residues) expressed in bacterial expression system assessed as residual binding level at 1 uM by Kinomescan method relative to control; procedure, shortened: as §4
# [17] = target: Phosphatidylinositol 4,5-bisphosphate 3-kinase catalytic subunit alpha isoform (Homo sapiens) (UniProt P42336); assay: Binding affinity to wild-type human partial length PIK3CA (R108 to N1068 residues) expressed in mammalian expression system assessed as residual binding level at 1 uM by Kinomescan method relative to control
# [18] = target: Serine/threonine-protein kinase RIO1 (Homo sapiens) (UniProt Q9BRS2); assay: Binding affinity to wild-type human full length RIOK1 (M1 to K568 residues) expressed in bacterial expression system assessed as residual binding level at 1 uM by Kinomescan method relative to control
# Serine/threonine-protein kinase RIO1 (Homo sapiens), sequence (Q9BRS2 whole entry, the tested form may be a part): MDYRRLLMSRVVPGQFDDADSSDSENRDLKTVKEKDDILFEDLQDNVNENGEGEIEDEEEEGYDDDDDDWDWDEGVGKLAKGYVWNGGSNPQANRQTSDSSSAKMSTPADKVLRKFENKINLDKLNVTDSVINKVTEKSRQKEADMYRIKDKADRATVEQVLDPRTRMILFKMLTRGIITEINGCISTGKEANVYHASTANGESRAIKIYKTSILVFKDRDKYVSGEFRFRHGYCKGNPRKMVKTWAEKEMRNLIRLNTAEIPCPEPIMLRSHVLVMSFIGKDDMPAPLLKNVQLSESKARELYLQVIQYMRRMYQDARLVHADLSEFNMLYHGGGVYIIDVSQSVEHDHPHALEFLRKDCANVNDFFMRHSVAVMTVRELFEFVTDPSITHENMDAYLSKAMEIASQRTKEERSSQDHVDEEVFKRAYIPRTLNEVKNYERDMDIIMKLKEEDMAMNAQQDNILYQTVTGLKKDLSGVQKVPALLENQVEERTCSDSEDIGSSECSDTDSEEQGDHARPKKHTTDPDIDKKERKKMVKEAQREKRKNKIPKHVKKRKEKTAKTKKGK
# Procedure, shortened: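 Active-site-directed competition binding screen across a 468-kinase panel, run with the test compound at 1 μM. The read-out is the kinase signal remaining relative to a DMSO control, reported as a percentage. […]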
# [19] = target: Calcium/calmodulin-dependent protein kinase type II subunit alpha (Homo sapiens) (UniProt Q9UQM7); assay: Binding affinity to wild-type human partial length CAMK2A (M1 to K328 residues) expressed in bacterial expression system assessed as residual binding level at 1 uM by Kinomescan method relative to control
# [20] = system: Phosphatidylinositol 4,5-bisphosphate 3-kinase catalytic subunit alpha isoform (Homo sapiens), P42336 [H1047Y]; assay: Binding affinity to human partial length PIK3CA H1047Y mutant (R108 to N1068 residues) expressed in mammalian expression system assessed as residual binding level at 1 uM by Kinomescan method relative to control
# Procedure, shortened: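 KinomeScan active site-directed competition binding panel (468 kinases), compound tested at 1 μM. Result expressed as remaining kinase signal versus DMSO control (percent of control).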
smiles,measurement,setting,value
C=CC(=O)Nc1ccccc1Nc1nc(Nc2ccc(N3CCN(C)CC3)cc2)ncc1C(=O)Nc1c(C)cccc1Cl,Activity,[1],96%
same,Activity,[2],72%
same,Activity,[3],65%
same,Activity,[4],100%
same,Activity,[5],7.3%
same,Activity,[6],100%
same,Activity,[7],98%
same,Activity,[8],98%
same,Activity,[9],100%
same,Activity,[10],94%
same,Activity,[11],100%
same,IC50,[12],3 nM
same,Activity,[13],100%
same,Activity,[14],97%
same,Activity,[15],6%
same,Activity,[16],1%
same,Activity,[17],100%
same,Activity,[18],100%
same,Activity,[19],100%
same,Activity,[20],100%
